Hits are enriched below; roughly 3.7% of the tested compounds scored in any of these assays.
DENV2 CPE rescue: inhibitors of DENV2 cytopathic effect, primary screen, cell-based, plate reader, single concentration; DENV2-infected cells, cytopathic effect rescue; CPE inhibition, % at 9.99 µM; actives 1.7% (n = 350,000); AID 651640, 2012; in the data active = CPE inhibition above about 20%, passing the limit was not always enough; inconclusive = no clear call, values can overlap the other calls; tested in BHK-21 cells;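 also: 0% = median of neutral control wells and 100% = median of positive control wells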
CFTR F508del cor: F508del CFTR correction, initial screen, CFBE line, single point | activity (quench increase), % at 7.58 µM | actives 0.36% (n = 350,000) | CFBE cells, YFP halide quenching; stimulated with forskolin plus potentiator P3; % fluorescence drop versus neutral controls;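 active = mean added fluorescence quench of at least 8% versus neutral control, with both replicates also reaching 8%; inconclusive = only one of the mean or replicate conditions met; inactive = mean below 8% and not both replicates reaching 8%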;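 also: cells transiently co-express mutant CFTR-F508del with the halide-sensitive YFP; corrector assay measuring rescue of mutant channel to the surface after 24 h compound exposure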
E-sel inducer: E-selectin induction in HUVECs, primary screen, imaging, HUVEC, immunofluorescence imaging, single point; P16581; normalized: neutral wells 0, TNF-alpha wells 100; activation, % at 7.58 µM; actives 0.37% (n = 260,000);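 active = mean E-selectin-positive cell signal at least 10% of the positive control, reached in at least 60% of replicates, without over 20% cell loss; inconclusive = no rule given, readout overlaps actives, possibly toxicity-flagged; inactive = the rest, including those meeting only one limit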
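Material: HUVEC primary endothelial cells; Amount: 3,000 cells per well; Dosing: single concentration; Medium: EGM-2 growth medium on 0.1% gelatin-coated wells; Read-out basis: percent E-selectin-positive cells; Signal: immunofluorescence imaging; Control set: TNF-alpha, DMSO.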
ERAP1 HTS inh: human ERAP1 aminopeptidase inhibitors, primary screen, biochemical, single point, plate reader; Endoplasmic reticulum aminopeptidase 1 (Homo sapiens), Q9NZ08; actives 0.15% (n = 340,000); recombinant ERAP1, Leu-AMC fluorescence, 60 min; inhibition, % at 10.7 µM;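 active = mean replicate inhibition of at least 30%, or all replicates individually reaching that 30% level; inactive = mean below 30% and not every replicate reaching it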;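 also: 0% = neutral control wells and 100% = L-leucinethiol positive control wells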
Target sequence (Q9NZ08 whole entry, looked up): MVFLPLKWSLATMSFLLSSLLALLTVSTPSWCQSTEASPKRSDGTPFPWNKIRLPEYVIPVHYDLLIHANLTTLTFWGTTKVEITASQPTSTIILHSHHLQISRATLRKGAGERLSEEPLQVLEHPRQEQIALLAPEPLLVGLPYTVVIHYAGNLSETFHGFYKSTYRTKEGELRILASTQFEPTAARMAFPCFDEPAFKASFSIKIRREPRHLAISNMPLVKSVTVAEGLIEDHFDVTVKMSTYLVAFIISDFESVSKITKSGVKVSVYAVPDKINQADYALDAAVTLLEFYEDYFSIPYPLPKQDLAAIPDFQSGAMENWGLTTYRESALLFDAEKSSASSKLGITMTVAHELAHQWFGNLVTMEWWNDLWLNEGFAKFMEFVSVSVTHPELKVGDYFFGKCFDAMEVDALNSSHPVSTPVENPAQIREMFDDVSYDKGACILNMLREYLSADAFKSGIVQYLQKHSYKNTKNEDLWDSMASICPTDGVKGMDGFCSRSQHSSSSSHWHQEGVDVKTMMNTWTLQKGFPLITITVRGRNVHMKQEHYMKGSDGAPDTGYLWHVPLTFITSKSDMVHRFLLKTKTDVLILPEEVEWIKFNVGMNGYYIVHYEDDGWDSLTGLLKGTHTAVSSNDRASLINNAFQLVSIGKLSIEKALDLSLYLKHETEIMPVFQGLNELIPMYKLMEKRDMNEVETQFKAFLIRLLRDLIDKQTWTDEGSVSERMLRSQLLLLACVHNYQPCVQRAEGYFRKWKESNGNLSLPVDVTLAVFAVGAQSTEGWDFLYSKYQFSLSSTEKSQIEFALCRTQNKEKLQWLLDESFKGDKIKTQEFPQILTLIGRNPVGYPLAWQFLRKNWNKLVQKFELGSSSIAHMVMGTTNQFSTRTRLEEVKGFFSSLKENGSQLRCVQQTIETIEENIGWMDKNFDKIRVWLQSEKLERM
FGF22 binding: binders of human FGF22 protein, primary screen, FGF22 synaptogenesis inhibitor project, biophysical, thermal shift, single point; actives 1.5% (n = 340,000); recombinant FGF22 thermal shift, SYPRO orange fluorescence; percent of sucrose octasulfate shift, DMSO zero; activity (Tm shift, normalised), % at 9.99 µM; AID 651658, 2012; Fibroblast growth factor 22 (Homo sapiens), Q9HCT0;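 active = mean Tm shift, scaled 0 neutral to 100 positive control, at about 1.3% or above, every replicate too, limit read from the data; inconclusive = no clear call, values can overlap the other calls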
* hit, by the source's call; u = inconclusive; x = not tested or not shown; ! = a repeat was not active.

SMILES	DENV2 CPE rescue	CFTR F508del cor	E-sel inducer	ERAP1 HTS inh	FGF22 binding
O=C(O)c1ccccc1N1C(=O)C2C3CCC(C3)C2C1=O (stereo unspecified)	-1	0	5	1	0
CCC(=O)Nc1ccc2c(c1)C(=O)N(C)C[C@@H](OC)[C@@H](C)CN(C(=O)c1cnccn1)[C@@H](C)CO2	29*	1	0	1	0
C[C@@H](NC(=O)C[C@H]1CC[C@@H](NC(=O)c2cccnc2)[C@H](CO)O1)c1ccccc1	6	0	0	1	0
O=C(Nc1cc(F)ccc1F)N1CCCCN2[C@H](CO)[C@H](c3ccc(-c4cncnc4)cc3)[C@H]2C1	-2	0	0	2	0
OC[C@H]1[C@H](c2ccc(C#CC3(O)CCCC3)cc2)[C@H]2CN(Cc3ccccc3F)CCCCN21	5	8.9*	-1	3	0
CCOc1cc(/C=N/n2cnnc2)ccc1OS(=O)(=O)c1ccc(C)cc1	1	-2	x	0	44*
C[C@@H]1CN([C@H](C)CO)C(=O)c2cc(NS(=O)(=O)c3ccc(Cl)cc3)ccc2O[C@@H]1CN(C)S(C)(=O)=O	x	1	-2	x	x
Oc1[nH]c2ccc(Br)cc2c1N=Nc1ccc(C(F)(F)F)cn1	3	1	x	0	44*
C[C@H](CO)N1C[C@H](C)[C@@H](CN(C)C(=O)CN(C)C)Oc2ncc(C#Cc3cccnc3)cc2C1=O	0	2	0	2	0
CC(C)NC(=O)Nc1cccc2c1O[C@@H](CN(C)Cc1ccc(C(F)(F)F)cc1)[C@@H](C)CN([C@H](C)CO)C2=O	u	0	53*	1	0
CC(C)N(C(=O)CSc1nnc(CSc2ncccn2)n1C)C(C)C	33*	-1	0	-1	0
Cc1cccc(S(=O)(=O)N2C[C@H]3[C@@H](c4ccccc42)[C@@H](CO)N3C(=O)c2ccccc2)c1	57*	-1	0	-2	1
C/C=C/c1ccc([C@H]2[C@@H](CO)N(CC3CCCC3)[C@H]2CNS(C)(=O)=O)cc1	-11	0	0	x	x
C[C@H](CO)N1C[C@H](C)[C@@H](CN(C)C(=O)Nc2ccc(C(F)(F)F)cc2)Oc2c(NC(=O)C3CCCCC3)cccc2C1=O	22*!	1	1	5	0
C[C@H](NC(=O)C[C@H]1C[C@H]2c3cc(NC(=O)NC4CCCCC4)ccc3O[C@H]2[C@H](CO)O1)c1ccccc1	7	-1	1	-1	0
Cc1ccccc1NC(=O)Nc1ccc2c(c1)C(=O)N(C)[C@H]1CC[C@@H](CC(=O)O)O[C@@H]1CO2	1	-2	0	x	0
Cc1ccc(SCC(=O)OCC(=O)NCCC2=CCCCC2)cc1	-1	-1	0	-2	0
C[C@@H]1CN([C@H](C)CO)C(=O)c2cc(NS(=O)(=O)c3cccs3)ccc2O[C@@H]1CN(C)S(=O)(=O)c1cccs1	x	2	0	x	x
O=C(C1CCCC1)N1CC[C@H]2[C@H](CO)Nc3ccc(C#Cc4ccc(F)cc4)cc3[C@H]21	-1	0	x	-1	x
CN(C(=O)C1Cc2c(-c3ccccc3Oc3ccccc3)ccnc2O1)c1ccccc1 (stereo unspecified)	-4	-3	0	-3	0
CCOc1cc(N2CCOCC2)c(OCC)cc1NC(=O)c1ccc(OC(C)C)cc1	2	5	8	0	43*

High-throughput results (PubChem)
